Data published in ChEMBL document CHEMBL3244174, “Synthesis and biological activity of some new furan quaternary salts” (J Med Chem, 1977).

Columns and labels:
[1] = system: Candida albicans; test: Antifungal activity against Candida albicans SKF 2270 assessed as growth inhibition by agar dilution method; type: functional
[2] = system: Klebsiella pneumoniae; test: Antibacterial activity against Klebsiella pneumoniae ATCC 10031 assessed as growth inhibition after 24 hrs by dilution tube method; type: functional; conditions: ATCC 10031, 24 h
Summary of the method: (§1)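 Broth tube dilution in Tryptone Soya Broth, duplicate tubes at each concentration. MIC (μg/ml) was the highest dilution preventing visible growth. Nitrofurantoin run under the same conditions.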

[3] = system: Histoplasma capsulatum; test: Antifungal activity against Histoplasma capsulatum RNSH Hi-70 1/2 assessed as growth inhibition by agar dilution method; type: functional
[4] = system: Escherichia coli; test: Antibacterial activity against Escherichia coli 114 assessed as growth inhibition after 24 hrs by dilution tube method; type: functional; conditions: Escherichia coli, 114, 24 h; summary of the method: as §1
[5] = system: Trichophyton rubrum; test: Antifungal activity against Trichophyton rubrum 252 CSTM assessed as growth inhibition by agar dilution method; type: functional
[6] = system: Pseudomonas aeruginosa; test: Antibacterial activity against Pseudomonas aeruginosa ATCC 10145 assessed as growth inhibition after 24 hrs by dilution tube method; type: functional; conditions: ATCC 10145, 24 h; summary of the method: as §1
[7] = system: Trichophyton mentagrophytes; test: Antifungal activity against Trichophyton mentagrophytes A-280 USPHS assessed as growth inhibition by agar dilution method; type: functional
[8] = system: Nannizzia gypsea; test: Antifungal activity against Microsporum gypseum 153 CSTM assessed as growth inhibition by agar dilution method; type: functional
[9] = system: Enterococcus faecalis; test: Antibacterial activity against Streptococcus faecalis ATCC 10541 assessed as growth inhibition after 24 hrs by dilution tube method; type: functional; conditions: ATCC 10541, 24 h; summary of the method: as §1
[10] = system: Salmonella typhi; test: Antibacterial activity against Salmonella typhi 115 assessed as growth inhibition after 24 hrs by dilution tube method; type: functional, Salmonella enterica subsp. enterica serovar Typhi; conditions: Salmonella enterica, 115, 24 h
Summary of the method: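 Dilution tube method in Tryptone Soya Broth; MIC (μg/ml) taken as highest dilution preventing visible growth; duplicates at every concentration; nitrofurantoin reference run under same conditions.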

[11] = system: Microsporum canis; test: Antifungal activity against Microsporum canis VM-200 USPHS assessed as growth inhibition by agar dilution method; type: functional
[12] = system: Agrobacterium tumefaciens; test: Antibacterial activity against Agrobacterium tumefaciens NRRL B-36 assessed as growth inhibition after 24 hrs by dilution tube method; type: functional; conditions: NRRL B-36, 24 h; summary of the method: as §1
[13] = system: Mycobacterium tuberculosis; test: Antibacterial activity against Mycobacterium tuberculosis H37Rv assessed as growth inhibition by serial dilution method; type: functional
Summary of the method: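 M. tuberculosis H37Rv maintained on Lowenstein–Jensen medium; tested in Youman's medium by serial dilution.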

[14] = system: Staphylococcus aureus; test: Antibacterial activity against Staphylococcus aureus ATCC 6538 assessed as growth inhibition after 24 hrs by dilution tube method; type: functional; conditions: ATCC 6538, 24 h; summary of the method: as §1
[15] = system: Cryptococcus neoformans; test: Antifungal activity against Cryptococcus neoformans 103 assessed as growth inhibition by agar dilution method; type: functional

SMILES | MIC [1] [µg/mL] | MIC [2] [µg/mL] | MIC [3] [µg/mL] | MIC [4] [µg/mL] | MIC [5] [µg/mL] | MIC [6] [µg/mL] | MIC [7] [µg/mL] | MIC [8] [µg/mL] | MIC [9] [µg/mL] | MIC [10] [µg/mL] | MIC [11] [µg/mL] | MIC [12] [µg/mL] | MIC [13] [µg/mL] | MIC [14] [µg/mL] | MIC [15] [µg/mL]
C[N+](C)(CCCCCCCOc1c(Br)cc(Br)cc1Br)Cc1ccc([N+](=O)[O-])o1.[Br-] | > 200 | 5 | > 200 | > 200 | > 200 | 3 | > 200 | > 200 | 7.5 | > 200 | > 200 | 25 | 10 | 7.5 | 5
C[N+](C)(CCCCCCCCCCCCCCOc1c(Br)cc(Br)cc1Br)Cc1ccc(Br)o1.Cc1ccc(S(=O)(=O)[O-])cc1 | > 200 | 100 | > 200 | > 200 | > 200 | 50 | > 200 | > 200 | 100 | 200 | 200 | 200 | 200 | 100 | 200
C[N+](C)(CCCCCCCCOc1c(Br)cc(Br)cc1Br)Cc1ccc([N+](=O)[O-])o1.[Br-] | > 200 | 2 | > 200 | > 200 | > 200 | 2 | > 200 | > 200 | 4 | > 200 | > 200 | 10 | 7.5 | 4 | 4
C[N+](C)(CCCCCCCCOc1c(Br)cc(Br)cc1Br)Cc1ccc(Br)o1.[Br-] | > 200 | 4 | > 200 | > 200 | > 200 | 2 | > 200 | > 200 | 4 | > 200 | > 200 | 7.5 | 50 | 3 | 4
Cc1cc(OCC[N+](C)(C)Cc2ccc([N+](=O)[O-])o2)c(C(C)C)cc1Cl.Cc1ccc(S(=O)(=O)[O-])cc1 | > 200 | 25 | > 200 | > 200 | > 200 | 25 | > 200 | > 200 | 200 | > 200 | > 200 | 100 | 50 | 100 | 100
C[N+](C)(CCOc1ccc(Cl)cc1Cl)Cc1ccc(Br)o1.[Br-] | > 200 | 100 | > 200 | > 200 | > 200 | 50 | > 200 | > 200 | > 200 | > 200 | > 200 | > 200 | > 200 | 100 | > 200
C[N+](C)(CCCCCCCCCCCCOc1c(Br)cc(Br)cc1Br)Cc1ccc(Br)o1.[Br-] | > 200 | 200 | > 200 | > 200 | > 200 | 50 | > 200 | > 200 | 200 | > 200 | 200 | > 200 | 100 | 200 | 200
Cc1cc(OCCCCCCCCCCCCCC[N+](C)(C)Cc2ccc(Br)o2)c(C(C)C)cc1Cl.Cc1ccc(S(=O)(=O)[O-])cc1 | > 200 | 200 | > 200 | > 200 | > 200 | 200 | > 200 | > 200 | > 200 | > 200 | > 200 | > 200 | > 200 | > 200 | > 200
Cc1ccc(C[N+](C)(C)CCOc2c(Br)cc(Br)cc2Br)o1.[Br-] | > 200 | 50 | > 200 | > 200 | > 200 | 25 | > 200 | > 200 | 50 | > 200 | > 200 | 100 | 25 | 50 | 50
